Results on 16 compounds are retold here after ChEMBL document CHEMBL3596109, “In vitro antiplasmodial activity of triazole-linked chloroquinoline derivatives synthesized from 7-chloro-N-(prop-2-yn-1-yl)quinolin-4-amine” (Bioorg Med Chem, 2015).

Test [1] concerns Plasmodium falciparum. As to the kind of experiment: Antiplasmodial activity against chloroquine-sensitive asexual erythrocytic stage of Plasmodium falciparum NF54 assessed as parasite growth inhibition by parasite lactate dehydrogenase assay. It is filed as functional, organism-based. The method in brief:
(§1)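 Asexual erythrocytic cultures were maintained continuously by a modified Trager–Jensen method. Samples came from 20 mg/mL DMSO stocks and were serially diluted 2-fold in complete medium over 10 concentrations, from 100 µg/mL down to 0.20 µg/mL; some started at 1000 µg/mL. Reference drugs started at 100 ng/mL. Read-out was modified pLDH. IC50 came from full dose-response curves, run in triplicate on two occasions.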

Test [2] concerns Plasmodium falciparum. As to the kind of experiment: Antiplasmodial activity against chloroquine-resistant asexual erythrocytic stage of Plasmodium falciparum Dd2 assessed as parasite growth inhibition by parasite lactate dehydrogenase assay. It is filed as functional, organism-based. The method in brief: as §1
In test [3] the test system is Plasmodium falciparum. Nature of the test: Resistance index, ratio of IC50 for chloroquine-resistant asexual erythrocytic stage of Plasmodium falciparum Dd2 to IC50 for chloroquine-sensitive asexual erythrocytic stage of Plasmodium falciparum NF54. The class given is functional.
Test [4] concerns Plasmodium falciparum. As to the kind of experiment: Potency index, ratio of chloroquine IC50 to compound IC50 for chloroquine-resistant asexual erythrocytic stage of Plasmodium falciparum Dd2.

Molecules are shown by their SMILES. pIC50: −log10 of the molar value. A value given as a limit tells only on which side of the number the result lay.

As a reminder, the pIC50 is the negative decadic logarithm of the IC50, by convention in mol/L. As to `Clc1ccc2c(NCc3cn(CCN4CCOCC4)nn3)ccnc2c1`, the negative-log IC50 (pIC50) in the test on Plasmodium falciparum [1] was 5.75; with Plasmodium falciparum [2], 5.89. Also, in the test on Plasmodium falciparum [3], the “Ratio IC50” value is given as 1.4.

For the compound `Clc1ccc2c(NCc3cn(CCN4CCCCC4)nn3)ccnc2c1`, the “Ratio IC50” value came to 3 in the test on Plasmodium falciparum [4] and 5.1 in the test with Plasmodium falciparum [3]. The negative logarithm of the IC50 (pIC50) was 7.99 in the test with Plasmodium falciparum [1] and 7.29 in the test with Plasmodium falciparum [2].

For `Clc1ccc2c(NCc3cn(CCCN4CCCCC4)nn3)ccnc2c1`, the values for the pIC50 in the test on Plasmodium falciparum [1] and with Plasmodium falciparum [2] were 6.91 and 8.05, respectively. The “Ratio IC50” value in the test with Plasmodium falciparum [3] was determined as 14.

On to `Clc1ccc2c(NCc3cn(CCN4CCCC4)nn3)ccnc2c1`, for which the entries for the “Ratio IC50” value in the test on Plasmodium falciparum [4] and in the test with Plasmodium falciparum [3] were 3 and 4.3, respectively. Also, the pIC50 with Plasmodium falciparum [1] is 7.79; in the test on Plasmodium falciparum [2], 7.16.

In the case of `Clc1ccc2c(NCc3cn(CCCN4CCCC4)nn3)ccnc2c1`, the negative-log IC50 (pIC50) with Plasmodium falciparum [1] is 6.83; with Plasmodium falciparum [2], 7.74. Also, the “Ratio IC50” value in the test on Plasmodium falciparum [3] was found to be 8.1.

`CCN(CC)CCn1cc(CNc2ccnc3cc(Cl)ccc23)nn1`: the “Ratio IC50” value in the test with Plasmodium falciparum [4] was found to be 3; with Plasmodium falciparum [3], 5.5. For the same compound, the negative-log IC50 (pIC50) is 8.01 with Plasmodium falciparum [1] and 7.27 in the test on Plasmodium falciparum [2].

Consider `CCN(CC)CCCn1cc(CNc2ccnc3cc(Cl)ccc23)nn1`, for which the pIC50 in the test with Plasmodium falciparum [1] was 5.27; with Plasmodium falciparum [2], 5.70. The “Ratio IC50” value in the test with Plasmodium falciparum [3] stood at 2.7.

For `Clc1ccc2c(NCc3cn(CCCN4CCOCC4)nn3)ccnc2c1`, the results for the pIC50 in the test with Plasmodium falciparum [1] and with Plasmodium falciparum [2] were 6.58 and 7.11, respectively. Moreover, the “Ratio IC50” value with Plasmodium falciparum [3] was found to be 3.3.

In the case of `CN(CCn1cc(CNc2ccnc3cc(Cl)ccc23)nn1)c1ccccc1`, the pIC50 is 6.31 with Plasmodium falciparum [1] and 6.42 in the test with Plasmodium falciparum [2]. The “Ratio IC50” value with Plasmodium falciparum [3] came out at 1.3.

Consider `CN(CCCn1cc(CNc2ccnc3cc(Cl)ccc23)nn1)c1ccccc1`, for which the results for the negative-log IC50 (pIC50) in the test with Plasmodium falciparum [1] and in the test on Plasmodium falciparum [2] were 6.52 and 6.78, respectively. Moreover, in the test on Plasmodium falciparum [3], the “Ratio IC50” value came out at 1.8.

With `CN(CCn1cc(CNc2ccnc3cc(Cl)ccc23)nn1)Cc1ccccc1`, the results for the pIC50 in the test with Plasmodium falciparum [1] and in the test with Plasmodium falciparum [2] were 6.67 and 6.82, respectively. Further, the “Ratio IC50” value in the test on Plasmodium falciparum [3] is 1.4.

Turning to `CN(CCCn1cc(CNc2ccnc3cc(Cl)ccc23)nn1)Cc1ccccc1`, the “Ratio IC50” value in the test on Plasmodium falciparum [4] was determined as 3; in the test with Plasmodium falciparum [3] it was 3.4. The pIC50 in the test on Plasmodium falciparum [1] was 7.82; in the test with Plasmodium falciparum [2], 7.29.

Turning to `Clc1ccc2c(NCc3cn(CCN(Cc4ccccc4)Cc4ccccc4)nn3)ccnc2c1`, the “Ratio IC50” value was 3 in the test with Plasmodium falciparum [4] and 0.6 with Plasmodium falciparum [3]. Also, the negative-log IC50 (pIC50) is 6.85 in the test with Plasmodium falciparum [1] and 7.10 in the test with Plasmodium falciparum [2].

`Clc1ccc2c(NCc3cn(CCCN(Cc4ccccc4)Cc4ccccc4)nn3)ccnc2c1`: the negative-log IC50 (pIC50) was 5.65 in the test on Plasmodium falciparum [1] and 6.94 with Plasmodium falciparum [2]. In addition, the “Ratio IC50” value in the test with Plasmodium falciparum [3] is listed as 20.

With `Clc1ccc2c(NCc3cn(CCCN4c5ccccc5CCc5ccccc54)nn3)ccnc2c1`, the “Ratio IC50” value in the test with Plasmodium falciparum [4] is recorded as 3; in the test with Plasmodium falciparum [3], 1.2. The figures for the pIC50 with Plasmodium falciparum [1] and in the test with Plasmodium falciparum [2] were 7.19 and 7.13, respectively.

In the case of `C[C@H]1[C@H](OC(=O)CCC(=O)O)O[C@@H]2O[C@@]3(C)CC[C@H]4[C@H](C)CC[C@@H]1[C@@]24OO3` [ARTESUNATE], the figures for the pIC50 with Plasmodium falciparum [1] and in the test on Plasmodium falciparum [2] were greater than 8.28 and 7.62, respectively. Moreover, in the test with Plasmodium falciparum [3], the “Ratio IC50” value is reported as 4.6.
